The source of these data is PMC11452492 (Nature Communications, 2024).

The structures appear in SMILES notation.

The target in one series is JNK1 (Homo sapiens, UniProt P45983). Put plainly: in vitro JNK1 PhALC kinase assay. Format: biochemical.
Series [1] has as its system JNK mediated c-Jun(Ser73) phosphorylation. In words: quantitative western blot p-c-Jun. Format: cell-based, human. In a few lines:
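SH-SY5Y cells carry a Tet-ON-inducible MKK7–MLK3 kinase-domain chimera and were kept in DMEM F12 + 1% FBS. Cells received 2 or 3 μg/mL doxycycline together with test compound. Lysates were taken after 6 h (2 or 6 h in blots) for quantitative western blot of p-c-Jun(Ser73), with α-tubulin as load control. Normalized signal was fitted to a dose-response function for EC50. Blots are representative of two independent experiments.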
In general terms: A western blot detects proteins with antibodies after separation by electrophoresis.

Another series deals with JNK1 C116S mutant (Homo sapiens, UniProt P45983, C116S). The series is classed as binding. To be noted: repeat experiment, 100, 300, 1000 nM on JNK C116S surface.
Sequence of JNK1 C116S mutant (P45983 1-384 isoform P45983-3 C116S): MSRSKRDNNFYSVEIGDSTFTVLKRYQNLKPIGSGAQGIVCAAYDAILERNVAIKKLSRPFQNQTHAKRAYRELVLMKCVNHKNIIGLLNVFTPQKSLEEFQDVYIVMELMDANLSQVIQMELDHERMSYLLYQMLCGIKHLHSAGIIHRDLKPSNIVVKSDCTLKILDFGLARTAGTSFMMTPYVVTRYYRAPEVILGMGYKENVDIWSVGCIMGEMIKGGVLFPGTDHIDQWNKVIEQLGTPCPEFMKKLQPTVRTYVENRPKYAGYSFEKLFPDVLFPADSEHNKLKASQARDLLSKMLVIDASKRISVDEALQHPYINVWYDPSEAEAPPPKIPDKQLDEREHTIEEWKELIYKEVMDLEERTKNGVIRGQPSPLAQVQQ
The next series deals with JNK1 WT (Homo sapiens, UniProt P45983). In words: SPR kinetic binding, wild-type JNK1 surface. In general terms: SPR reads the build-up and loss of mass on a sensor chip optically.
Sequence of JNK1 WT (P45983 1-384 isoform P45983-3): as the sequence (P45983 1-384 isoform P45983-3 C116S) above, with S116C counted along it
Series [2] has as its system p38-mediated MK2 phosphorylation. In words: phospho-MK2 western blot in HEK293T MKK6EE cells. Format: cell-based, human. To be noted: doxycycline, JNK inhibitors 3 μM. In a few lines:
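HEK293T MKK6EE cells allow p38-specific activation through doxycycline-inducible expression of constitutively active MKK6EE. Phospho-MK2 was read by western blot with a fluorescent secondary antibody and infrared imaging. α-Tubulin served as load control, and anti-FLAG monitored transgene expression.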

Series [3] deals with JNK mediated c-Jun phosphorylation. Put plainly: sorbitol stimulated c-Jun phosphorylation, western blot, HEK293T cells. The series is classed as cell-based, human. The note with it: sorbitol 15 min, inhibitor 1 µM added 2 h before. In a few lines:
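HEK293T cells seeded at 50,000/well and grown to confluence (~24 h) in DMEM with 10% FBS, then serum-starved 16 h. Inhibitor in 50% DMSO added 2 h before 0.35 M sorbitol for 15 min; final DMSO 0.1%, with a DMSO-only control. Cells chilled on ice, pelleted, washed in cold PBS and lysed in SDS loading buffer. Lysates run on 10% Tris-glycine gels and blotted to nitrocellulose for phospho-JNK and phospho-c-Jun.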

Series [4] in a line: metabolic stability in rat primary hepatocytes. Format: in vitro ADME. In a few lines: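 Hepatocytes were isolated from male Wistar rats by collagenase perfusion. Test compound from DMSO was added to 1 or 10 μM final (0.1% DMSO) in William's E:Ham's F12 (1:1) medium. Samples were taken at 0–240 min, quenched with ice-cold acetonitrile, and parent compound was quantified by LC-MS/MS. A cell-free medium control was included. Clint came from parent loss; ClH and extraction ratio were predicted from Clint, with cut-offs of 0.3 and 0.7.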

Series [5] in a line: stability in rat blood plasma. Format: in vitro ADME. To be noted: up to 120 min. In a few lines: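 Test compound from DMSO was added to male Wistar rat blood plasma at 1 or 10 μM final. Samples were taken at 0, 10, 20, 30, 60 and 120 min, quenched with ice-cold acetonitrile, and centrifuged. Parent compound was quantified by LC-MS/MS, and t1/2 was calculated from its decline.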

Series [6] can be described thus: LC-MS of GSH adduct formation. The series is classed as physicochemical. To be noted: 10 mM GSH, electrospray mass spectrometry. In a few lines:
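Mass analysis of glutathione adducts by LC-MS with electrospray ionisation. Linear gradient from 10% to 55% eluent B over 12 min, then 95% B, returning to 10% B by 18 min. Flow 0.4 ml/min, column at 40 °C. Source 350 °C, spray voltage 5500 V, declustering potential 80 V. Raw spectra deconvoluted to neutral molecular masses.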

Sequence of JNK1 (P45983 1-384 isoform P45983-3): as the sequence (P45983 1-384 isoform P45983-3 C116S) above, with S116C counted along it

For `CC(=O)Nc1cccc(C(=O)Nc2ccc(Nc3nccc(-c4cccnc4)n3)c(C)c2)c1` [IN-8a], it took 5.33 ± 0.232 µM to reach half-maximal inhibition on JNK1 (IC50).

In the case of `Cc1cc(NC(=O)c2cccc(NC(=O)/C=C/CN(C)C)c2)ccc1Nc1nccc(-c2cccnc2)n1` [JNK-IN-8], in series [1] (SH-SY5Y MKK7 ACT cells, 6 h DOX stimulation), the “Western blot p-c-Jun(Ser73) EC50/IC50” value is listed as ~ 0.7 μM. For the same compound, in series [1] (SH-SY5Y MKK7 ACT, 2 or 6 h DOX, inhibitor 50 nM or 1 µM), the “effect on c-Jun(Ser73) phosphorylation” value is “can block c-Jun phosphorylation”. Moreover, on JNK1 C116S mutant, the “k1, parallel measurement” value was 1492000 M⁻¹ s⁻¹ and the “k2, parallel measurement” value came out at 0.1676 s⁻¹. Further, the “k3, new experiment calculated with the newly determined k1, k2” value on JNK1 WT (1, 3, 15 nM on JNK WT surface) is 0.03454 s⁻¹. Moreover, on JNK1 WT (new experiment (for CA-IN-8: a, 15, 40, 70 nM) on JNK WT surface), the “k3, parallel measurement” value is 0.03181 s⁻¹. For the same compound, the “effect on p38-mediated MK2 phosphorylation” value in series [2] is given as “do not affect”. Also, in [3], the “effect on c-Jun phosphorylation” value is listed as “efficiently blocked JNK mediated c-Jun phosphorylation”. Also, in series [4] (cut-off 0.3 low/intermediate, 0.7 intermediate/high), the “hepatic extraction (class)” value is listed as “low”. Further, the “in vivo hepatic clearance (ClH), predicted” value in [4] (predicted from Clint measured in rat primary hepatocyte cultures) was 0.606 L/h/kg. For the same compound, the “half-life / stability in plasma” value in series [5] is “stable”. In addition, in series [6], the “GSH adduct formation” value is “irreversible covalent adduct formation with GSH”.
